Screens deposited in PubChem BioAssay by several laboratories.
Most compounds without a hit are left out; they make up all but 4.1% or so of the library.
ROMK mod: ROMK potassium channel modulators, primary screen, cell-based, thallium flux, MLSMR library; ATP-sensitive inward rectifier potassium channel 1 (Homo sapiens), P48048; Tet-inducible ROMK, thallium flux fluorescence; actives lie on both sides; B-score at 10 µM; 130,000 compounds, 2% hits; AID 1918, 2009;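 active = signal ratio slope over the read window, or its plate-corrected B-score, at least 3 SD from the plate mean, either direction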;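 note: B-score of the F/F0 ratio slope over 7 to 12 s after thallium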
Cl transport mod: KCC2 cotransporter modulators, thallium flux, primary screen, cell-based, HEK293 KCC2, FluoZin-2 fluorescence, MLSMR; AID 1456, 2008; B-score of Tl+ flux slope (higher = more flux/activation; lower = inhibition) at 10 µM; 190,000 compounds, 2.2% hits; KCC2 cells, thallium flux FluoZin-2 fluorescence;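 active = thallium flux slope and its plate-corrected score both differing from the plate sample mean at a set confidence after two filtering rounds, in either direction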;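 note: slope of fluorescence scaled to starting intensity during 10 to 20 s after thallium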
Target sequence (Q9H2X9 whole entry, looked up): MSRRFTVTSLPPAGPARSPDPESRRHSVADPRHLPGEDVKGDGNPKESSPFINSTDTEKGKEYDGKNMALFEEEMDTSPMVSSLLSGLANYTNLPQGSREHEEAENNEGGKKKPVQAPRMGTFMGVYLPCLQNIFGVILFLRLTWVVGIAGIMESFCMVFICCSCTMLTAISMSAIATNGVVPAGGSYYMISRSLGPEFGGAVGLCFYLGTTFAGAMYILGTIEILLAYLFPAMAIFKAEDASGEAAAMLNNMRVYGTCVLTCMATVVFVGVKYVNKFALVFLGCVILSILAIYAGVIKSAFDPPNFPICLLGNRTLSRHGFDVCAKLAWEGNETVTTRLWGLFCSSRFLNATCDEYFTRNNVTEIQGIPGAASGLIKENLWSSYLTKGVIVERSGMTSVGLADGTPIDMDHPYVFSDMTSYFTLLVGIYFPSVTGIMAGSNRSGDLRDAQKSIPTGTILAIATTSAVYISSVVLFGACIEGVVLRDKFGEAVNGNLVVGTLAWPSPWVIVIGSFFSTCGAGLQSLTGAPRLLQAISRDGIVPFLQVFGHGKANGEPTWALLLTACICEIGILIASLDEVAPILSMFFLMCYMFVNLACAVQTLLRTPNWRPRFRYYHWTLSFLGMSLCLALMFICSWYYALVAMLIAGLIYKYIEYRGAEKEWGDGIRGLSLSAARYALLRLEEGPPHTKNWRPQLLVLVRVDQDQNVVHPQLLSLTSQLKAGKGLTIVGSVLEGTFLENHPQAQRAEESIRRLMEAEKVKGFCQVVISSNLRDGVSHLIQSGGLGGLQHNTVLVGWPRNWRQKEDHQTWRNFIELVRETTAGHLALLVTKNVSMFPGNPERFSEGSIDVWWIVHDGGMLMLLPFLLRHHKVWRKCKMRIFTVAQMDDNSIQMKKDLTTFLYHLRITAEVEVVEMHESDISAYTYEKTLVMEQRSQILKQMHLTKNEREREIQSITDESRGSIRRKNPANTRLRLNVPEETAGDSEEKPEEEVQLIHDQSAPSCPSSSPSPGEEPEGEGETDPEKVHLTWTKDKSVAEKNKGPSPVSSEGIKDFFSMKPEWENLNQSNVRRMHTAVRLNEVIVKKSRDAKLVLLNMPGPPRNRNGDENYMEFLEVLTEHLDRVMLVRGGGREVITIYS
Dynein transport: inhibitors of GR-EGFP nuclear translocation, primary screen, dynein cargo transport inhibitor project, imaging, high-content, 3617.4 mouse cells; z-score, hits read low; test concentration mostly 20 µM; stimulated with dexamethasone, 1 µM; active compounds read low; 220,000 compounds, 0.47% hits;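 active = plate z-score of nuclear minus cytoplasmic receptor signal below a set negative limit, without overly bright fluorescence or cell loss, cut at about -3.5 in these data, passing the limit was not always enough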;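 note: z-score of nuclear minus cytoplasmic ring GR-EGFP intensity difference per well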
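Also added – dexamethasone, 1.0 µM final · Buffer or medium – tet-free, stripped-serum medium · Schedule – induction 48 h, compound 1 h, agonist 30 min · Detection – formaldehyde fixation, Hoechst nuclear stain, 10x automated fluorescence imaging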
Autophagy mod: autophagy modulators in MEF cells, primary screen, imaging, high-content, MEF GFP-LC3; MEF GFP-LC3 puncta imaging; test concentration mostly 10 µM; calls only at 10 µM (by protocol); 190,000 compounds, 0.98% hits; AID 463193, 2010;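 active = percentage of spot-positive cells more than 3 SD above its plate mean, without a fluorescence outlier flag or 80% toxicity; inconclusive = no clear call, values can overlap the other calls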;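 note: spot-positive cell cutoff set from DMSO-treated cells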
Redox H2O2 prof: compounds producing H2O2 with reducing agent – biochemical, NIH compound library profiling, artefact control for MLSCN library redox annotation, primary screen. DTT-dependent redox cycling H2O2, phenol red/HRP absorbance; 100% = 100 µM peroxide control, 0% = buffer. activation, % at 10 µM. 200,000 compounds, 0.03% hits. AID 878, 2007;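 active = activation of at least 50% relative to the plate's high and low controls in the primary single-dose screen; inactive = activation below 50%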;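 note: compound incubated with DTT at 0.8 mM final as the reducing agent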
Dynein confirm: dynein cargo transport inhibitors, GR-EGFP translocation, confirmation, imaging, high-content imaging, GR-EGFP cells. shares compounds with Dynein transport. 3617.4 GR-EGFP nuclear translocation imaging, dexamethasone-induced. AID 463116, 2010. 1,000 compounds, 69% hits. calls only at 20 µM;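 active = inhibition of receptor movement into the nucleus at or above a set limit in both runs, with normal cell brightness and cell count; inconclusive = limit reached in only one run, brightness and count normal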;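 note: dexamethasone at 1 µM final in well for 30 min; nuclear minus cytoplasmic GR-EGFP mean intensity difference in channel 2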
* hit, by the source's call; i = inactive; u = inconclusive; x = no result given; + = active, no number.

SMILES	ROMK mod	Cl transport mod	Dynein transport	Autophagy mod	Redox H2O2 prof	Dynein confirm
CC(C)NS(=O)(=O)c1ccc(OCC(=O)Nc2ccc(F)cc2)cc1	0.14	-0.032	-0.34	i	8	x
COc1ccc(SC[C@H](CC(C)C)N2CCN(C)CCC2=O)cc1	x	0.022	-0.13	x	x	x
COc1ccccc1NC(=O)CCC(=O)OCc1cccc([N+](=O)[O-])c1	-0.29	0.25	-0.4	i	-1	x
O=c1cc(N=Nc2ccc(Cl)cc2)[nH]c(=O)[nH]1	x	-1.2	-4.5*	x	x	+
Cc1ccc(Cl)cc1NC1=C/C(=N\S(=O)(=O)c2cccs2)c2ccccc2C1=O	-1.6	-1.2	-0.55	i	0	x
COc1ccc(/C=C/C(=O)c2c(O)c(OC)c3occc3c2OC)cc1	0.43	-3.8	-4.7*	i	-1	+
COc1cccc(C2=NN(C(=O)c3cccs3)C(O)(C(F)(F)F)C2)c1 (stereo unspecified)	x	1.4	-0.55	i	1	x
O=C(/C=C/c1ccc(F)cc1)c1cc(Br)ccc1O	x	x	-3.8*	x	x	+
Clc1nc(CN2CCOCC2)nc2sc3c(c12)CCC3	1.2	0.19	-0.57	i	0	x
O=C(/C=C/c1cccc([N+](=O)[O-])c1)NC(=S)Nc1ccccc1C(=O)O	-1.8	-0.46	-3.5*	i	0	+
O=C(COCC(=O)N1CCOCC1)N1CCOCC1	x	x	0.32	i	-1	x
O=C1C(Cl)=C(N2CCCCC2)C(=O)C(Cl)=C1c1cnc(N2CCCCC2)s1	x	0.23	-4.9*	i	1	+
CC(=O)N1CC(=O)N(Cc2ccccc2)/C(=C/c2ccccc2)C1=O	-0.1	0.067	0.26	i	-2	x
CSc1nnc(C)c(/C=C/Nc2ccc(C)cc2)n1	x	-1.7	-8.3	i	2	+
O=C(CN1C(=O)C2C3C=CC(C4CC34)C2C1=O)Nc1cnc2ccccc2c1 (stereo unspecified)	0.35	-0.97	-0.37	i	0	x
CCN(CC)CCCNC(=O)Cn1nc([N+](=O)[O-])c(Cl)c1C	0.6	0.9	0.58	i	0	x
COc1ccc(-c2csc3nc(-c4cccnc4)nc(Cl)c23)cc1OC	x	0.71	-4.4*	i	-1	+
FC(F)(F)c1cc(-c2ccco2)nc(NCc2ccccc2)n1	0.053	x	-0.66	i	0	x
NC(=O)CCN(Cc1ccccc1)S(=O)(=O)c1ccccc1	0.035	-0.2	-0.45	i	1	x
O=C(CCC(=O)N/N=C/c1cc(Cl)cc(Cl)c1O)NCc1ccccc1	x	x	0.59	i	0	x
O=[N+]([O-])c1cccc(-c2cn3nc(-c4ccccc4)c(-c4ccccc4)nc3n2)c1	x	0.71	-0.58	x	x	x
Cc1ccc(C2=NOC(=O)/C2=C\C=C\c2ccccc2)cc1	0.96	0.24	-5.6*	i	0	+
O=C(CCn1cnnn1)Nc1ccccc1	-0.061	0.64	-1.3	i	6	x
CN(C(=O)CCl)C1CCCc2ccccc21 (stereo unspecified)	-1.5	-0.79	-7.6*	i	-3	+
CCC(=O)Oc1ccc(NC(=O)CSCc2ccccc2)cc1	0.6	-1.4	0.46	i	0	x
SMILES	ROMK mod	Cl transport mod	Dynein transport	Autophagy mod	Redox H2O2 prof	Dynein confirm
Cc1ccc2[nH]c(=O)c(CN(CCCO)S(=O)(=O)c3c(C)ccc4nsnc34)cc2c1	x	0.26	-5.9*	i	1	i
O=[N+]([O-])/C=C/c1cn(Cc2ccccc2)c2ccccc12	-0.77	0.097	-4.6*	i	4	u
CCN1C(=O)CC2(C[N+]3(C)CCC2CC3)C1=O (stereo unspecified)	1.3	-1.1	1.1	i	-1	x
O=[N+]([O-])/C(C(Cl)=C(Cl)Cl)=C1\Nc2ccccc2O1	1.6	-0.41	-0.93	x	x	x
Cc1ccc(CN2CCN(CC(=O)O)C2=O)cc1	-0.24	-0.28	0.66	i	-1	x
O=C(CC1Nc2c3ccccc3nc(=S)n2C1=O)NC1CCCCC1 (stereo unspecified)	1.4	1.2	-0.64	i	0	x
COc1ccc2c(c1)c1nc3ccccc3nc1n2CCCN1C(=O)c2ccccc2C1=O	x	-0.26	0.43	i	1	x
Cc1ccc(N(C(=O)CCl)C(C(=O)NC2CCCCC2)c2cccnc2)cc1C (stereo unspecified)	-3.5	0.22	-4.1*	+	-1	+
Cc1ccc(Cn2c(O)c(N=NC(=S)Nc3ccccc3F)c3ccccc32)cc1	0.066	i	-0.45	i	1	x
CC(C)C(=O)N1CCN(c2ccc(NC(=O)c3ccc([N+](=O)[O-])o3)cc2Cl)CC1	-0.29	0.66	-4.2*	i	0	+
CC1=C(CO)C(=O)OC([C@@H](C)C2CC[C@H]3C4C[C@H]5O[C@]56[C@@H](O)C=CC(=O)[C@]6(C)C4CC[C@]23C)C1 (stereo partly specified)	x	-0.44	-3.8*	x	x	u
CC(=O)OCCCNc1cc(Sc2ccc(C)cc2)c2nonc2c1[N+](=O)[O-]	x	-0.06	-4.6*	i	0	i
COc1ccc2nc(SCC(=O)Nc3cc(OC)c(OC)cc3C(=O)O)c(C)cc2c1	0.99	-0.75	-0.64	i	0	x
O=C1C(Cl)=C(NCCN2CCCCC2)C(=O)c2ccccc21	-1.1	-0.29	-4.2*	i	0	+
CC1=NN(c2ccccc2)C(=O)/C1=C/C=C/c1ccccc1	0.37	0.098	-5.8*	i	0	+
CCN(CC)c1ccc(/C=N/NC(=O)C(O)(c2ccccc2)c2ccccc2)o1	x	-0.56	-4.9*	i	0	i
Fc1ccccc1N1CCN(C(c2cccs2)c2nnnn2CCc2ccccc2)CC1 (stereo unspecified)	x	-1.2	-0.91	i	1	x
O=C(OCn1ncc(Br)c(Br)c1=O)c1c(F)cccc1F	-4.2*	x	-4.8*	+	0	+
Nc1ccc2c3c(cccc13)C(=O)N(c1ccccc1)C2=O	x	i	-5*	i	0	+
O=C1C2CC=CCC2C(=O)N1c1ccc(NCCc2ccccc2)c([N+](=O)[O-])c1 (stereo unspecified)	0.9	2.4	1.8	i	0	x
CCOC(=O)c1sc(Nc2nc(OC)cc(OC)n2)nc1C	-0.29	0.074	0.28	i	0	x
N#C/C(=C/c1ccc(N2CCCCC2)o1)C(=O)Nc1ccc2ccccc2c1	x	i	-4*	x	0	+
O=C(CCl)Nc1ccc(N2CCCCCC2)cc1	-0.9	-1.6	-6*	i	-1	+
